# Data as given in ChEMBL document CHEMBL4689842, “EUbOPEN Chemogenomics Library wave 1” (2021).
# Several values for one entry are separate records, joined by “and”; a condition that tells them apart may be missing. Equal values may be shown once.
# System: Fibroblast
# Assay: Multiplex assay against human fibroblast
# Assay type: toxicity, cell-based
# Conditions: 1 µM, compound concentration 1 uM
# In short: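 Live cells were stained at seeding with Hoechst33342, BioTracker Green Microtubule Cytoskeleton Dye, MitoTracker Red and Annexin V Alexa Fluor 680, then imaged on a CQ1 microscope at 37°C and 5% CO2 after compound addition. CellPathfinder machine-learning gating split cells into Hoechst high-intensity objects or normal cells. Normal cells were split into healthy, pyknosed or fragmented nuclei, and pyknosed cells into mitotic or apoptotic. Tubulin, mitochondrial-mass and membrane-permeability phenotypes are per cents of healthy-nucleus cells.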
compound,measurement,setting,value
C[C@]1(O)C[C@@H](c2nc(-c3ccc4ccc(-c5ccccc5)nc4c3)c3c(N)nccn32)C1 [LINSITINIB],Population Apoptotic (%),"12 h, replicate 1",56% and 93%
same,Population Fragmented Nuclei (%),"12 h, replicate 1",43% and 32%
same,Population Healthy Nuclei (%),"12 h, replicate 1",44% and 50%
same,Population Hoechst High Intensity Objects (%),"12 h, replicate 1",18% and 12%
same,Population Membrane Permeable-Phenotype (%),"12 h, replicate 1",13% and 8%
same,Population Mitochondria Different-Phenotype (%),"12 h, replicate 1",1%
same,Population Normal (%),"12 h, replicate 1",81% and 87%
same,Population Pyknosed Nuclei (%),"12 h, replicate 1",11% and 17%
same,Total Cell Count,"12 h, replicate 1",345 and 206
same,Population Apoptotic (%),"12 h, replicate 2",40% and 66%
same,Population Fragmented Nuclei (%),"12 h, replicate 2",56% and 76%
same,Population Healthy Nuclei (%),"12 h, replicate 2",31% and 18%
same,Population Hoechst High Intensity Objects (%),"12 h, replicate 2",45% and 43%
same,Population Membrane Permeable-Phenotype (%),"12 h, replicate 2",0% and 9%
same,Population Mitotic Cells (%),"12 h, replicate 2",60% and 33%
same,Population Normal (%),"12 h, replicate 2",54% and 56%
same,Population Pyknosed Nuclei (%),"12 h, replicate 2",12% and 5%
same,Total Cell Count,"12 h, replicate 2",75 and 105
same,Population Apoptotic (%),"24 h, replicate 1",52% and 80%
same,Population Fragmented Nuclei (%),"24 h, replicate 1",47% and 33%
same,Population Healthy Nuclei (%),"24 h, replicate 1",44% and 51%
same,Population Hoechst High Intensity Objects (%),"24 h, replicate 1",22% and 12%
same,Population Membrane Permeable-Phenotype (%),"24 h, replicate 1",9%
same,Population Mitochondria Different-Phenotype (%),"24 h, replicate 1",2% and 4%
same,Population Mitotic Cells (%),"24 h, replicate 1",47% and 20%
same,Population Normal (%),"24 h, replicate 1",77% and 87%
same,Population Pyknosed Nuclei (%),"24 h, replicate 1",8% and 14%
same,Total Cell Count,"24 h, replicate 1",364 and 202
same,Population Apoptotic (%),"24 h, replicate 2",50%
same,Population Fragmented Nuclei (%),"24 h, replicate 2",58% and 75%
same,Population Healthy Nuclei (%),"24 h, replicate 2",37% and 21%
same,Population Hoechst High Intensity Objects (%),"24 h, replicate 2",33% and 52%
same,Population Membrane Permeable-Phenotype (%),"24 h, replicate 2",21% and 18%
same,Population Mitotic Cells (%),"24 h, replicate 2",50%
same,Population Normal (%),"24 h, replicate 2",66% and 47%
same,Population Pyknosed Nuclei (%),"24 h, replicate 2",3%
same,Total Cell Count,"24 h, replicate 2",77 and 109
